biological target: Serine/threonine-protein kinase mTOR (Homo sapiens) (UniProt P42345); assay: Inhibition of mTOR in human HeLa cells using 4E-BP1 substrate at 10 uM by ELISA; format: cell-based

inhibition [%] | SMILES
< 30 | c1cnc2nc(N3CCOCC3)nc(N3CCOCC3)c2c1
< 30 | CC1CCCCN1c1nc(N2CCOCC2)c2ccccc2n1 (stereo not drawn)
< 30 | CC1CCCCN1c1nc(N2CCOCC2)c2ccncc2n1 (stereo not drawn)
< 30 | CC1CCCCN1c1nc(N2CCOCC2)c2ncccc2n1 (stereo not drawn)
< 30 | C[C@H]1CCCCN1c1nc(N2CCCCC2)c2cccnc2n1

biological target: DNA-dependent protein kinase catalytic subunit (Homo sapiens, UniProt P78527); assay: Inhibition of DNA-PK

IC50 [µM] | SMILES
> 10 | COc1ccc(-c2ccc3c(N4CCOCC4)nc(N4C[C@@H](C)O[C@@H](C)C4)nc3n2)cc1CO [Ku-0063794]

test system: not listed separately; assay: Inhibition of mTOR in human HeLa cells using 4E-BP1 substrate by ELISA; format: cell-based
Procedure, shortened: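 Full-length mTOR immunoprecipitated from HeLa cytoplasmic extract; recombinant 4E-BP1 protein as substrate; ATP at 50 µM; phosphorylated product detected by ELISA. Values are the mean of at least 3 determinations, with variability around the mean <50%.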

IC50 [µM] | SMILES
1 | CC1CCCCN1c1nc(N2CCOCC2)c2cccnc2n1 (racemic)
3 | CC1CCCN(c2nc(N3CCOCC3)c3cccnc3n2)C1 (stereo not drawn)
0.22 | C[C@@H]1CN(c2nc(N3CCOCC3)c3ccc(-c4ccncc4)nc3n2)C[C@H](C)O1
4.8 | C[C@H]1CCCCN1c1nc(N2CCCOCC2)c2cccnc2n1
0.093 | C[C@@H]1CN(c2nc(N3CCOCC3)c3ccc(-c4cccc(CO)c4)nc3n2)C[C@H](C)O1
0.045 | COc1ccc(-c2ccc3c(N4CCOCC4)nc(N4C[C@@H](C)O[C@@H](C)C4)nc3n2)cc1
0.49 | COc1cccc(-c2ccc3c(N4CCOCC4)nc(N4C[C@@H](C)O[C@@H](C)C4)nc3n2)c1
0.062 | C[C@@H]1CN(c2nc(N3CCOCC3)c3ccc(-c4ccccc4)nc3n2)C[C@H](C)O1
0.12 | C[C@@H]1CN(c2nc(N3CCOCC3)c3ccc(Nc4ccccc4)nc3n2)C[C@H](C)O1
0.037 | C[C@@H]1CN(c2nc(N3CCOCC3)c3ccc(-c4ccc(O)c(CO)c4)nc3n2)C[C@H](C)O1
0.69 | C[C@H]1CCCCN1c1nc(N2CCOCC2)c2cccnc2n1
1.8 | C[C@H]1COCCN1c1nc(N2CCOCC2)c2cccnc2n1
0.016 | COc1ccc(-c2ccc3c(N4CCOCC4)nc(N4C[C@@H](C)O[C@@H](C)C4)nc3n2)cc1CO [Ku-0063794]
0.039 | C[C@@H]1CN(c2nc(N3CCOCC3)c3ccc(-c4ccc(O)cc4)nc3n2)C[C@H](C)O1
0.087 | C[C@@H]1CN(c2nc(N3CCOCC3)c3ccc(Nc4ccncc4)nc3n2)C[C@H](C)O1
0.033 | C[C@@H]1CN(c2nc(N3CCOCC3)c3ccc(-c4ccsc4)nc3n2)C[C@H](C)O1
1.3 | C[C@@H]1CN(c2nc(N3CCOCC3)c3cccnc3n2)C[C@H](C)O1
0.053 | C[C@@H]1CN(c2nc(N3CCOCC3)c3ccc(-c4cccc(O)c4)nc3n2)C[C@H](C)O1
0.12 | C[C@@H]1CN(c2nc(N3CCOCC3)c3ccc(-c4ccoc4)nc3n2)C[C@H](C)O1
1.2 | C[C@@H]1CCCCN1c1nc(N2CCOCC2)c2cccnc2n1

biological target: Serine/threonine-protein kinase ATR (Homo sapiens, UniProt Q13535); assay: Inhibition of ATR
Sequence (Q13535 whole entry): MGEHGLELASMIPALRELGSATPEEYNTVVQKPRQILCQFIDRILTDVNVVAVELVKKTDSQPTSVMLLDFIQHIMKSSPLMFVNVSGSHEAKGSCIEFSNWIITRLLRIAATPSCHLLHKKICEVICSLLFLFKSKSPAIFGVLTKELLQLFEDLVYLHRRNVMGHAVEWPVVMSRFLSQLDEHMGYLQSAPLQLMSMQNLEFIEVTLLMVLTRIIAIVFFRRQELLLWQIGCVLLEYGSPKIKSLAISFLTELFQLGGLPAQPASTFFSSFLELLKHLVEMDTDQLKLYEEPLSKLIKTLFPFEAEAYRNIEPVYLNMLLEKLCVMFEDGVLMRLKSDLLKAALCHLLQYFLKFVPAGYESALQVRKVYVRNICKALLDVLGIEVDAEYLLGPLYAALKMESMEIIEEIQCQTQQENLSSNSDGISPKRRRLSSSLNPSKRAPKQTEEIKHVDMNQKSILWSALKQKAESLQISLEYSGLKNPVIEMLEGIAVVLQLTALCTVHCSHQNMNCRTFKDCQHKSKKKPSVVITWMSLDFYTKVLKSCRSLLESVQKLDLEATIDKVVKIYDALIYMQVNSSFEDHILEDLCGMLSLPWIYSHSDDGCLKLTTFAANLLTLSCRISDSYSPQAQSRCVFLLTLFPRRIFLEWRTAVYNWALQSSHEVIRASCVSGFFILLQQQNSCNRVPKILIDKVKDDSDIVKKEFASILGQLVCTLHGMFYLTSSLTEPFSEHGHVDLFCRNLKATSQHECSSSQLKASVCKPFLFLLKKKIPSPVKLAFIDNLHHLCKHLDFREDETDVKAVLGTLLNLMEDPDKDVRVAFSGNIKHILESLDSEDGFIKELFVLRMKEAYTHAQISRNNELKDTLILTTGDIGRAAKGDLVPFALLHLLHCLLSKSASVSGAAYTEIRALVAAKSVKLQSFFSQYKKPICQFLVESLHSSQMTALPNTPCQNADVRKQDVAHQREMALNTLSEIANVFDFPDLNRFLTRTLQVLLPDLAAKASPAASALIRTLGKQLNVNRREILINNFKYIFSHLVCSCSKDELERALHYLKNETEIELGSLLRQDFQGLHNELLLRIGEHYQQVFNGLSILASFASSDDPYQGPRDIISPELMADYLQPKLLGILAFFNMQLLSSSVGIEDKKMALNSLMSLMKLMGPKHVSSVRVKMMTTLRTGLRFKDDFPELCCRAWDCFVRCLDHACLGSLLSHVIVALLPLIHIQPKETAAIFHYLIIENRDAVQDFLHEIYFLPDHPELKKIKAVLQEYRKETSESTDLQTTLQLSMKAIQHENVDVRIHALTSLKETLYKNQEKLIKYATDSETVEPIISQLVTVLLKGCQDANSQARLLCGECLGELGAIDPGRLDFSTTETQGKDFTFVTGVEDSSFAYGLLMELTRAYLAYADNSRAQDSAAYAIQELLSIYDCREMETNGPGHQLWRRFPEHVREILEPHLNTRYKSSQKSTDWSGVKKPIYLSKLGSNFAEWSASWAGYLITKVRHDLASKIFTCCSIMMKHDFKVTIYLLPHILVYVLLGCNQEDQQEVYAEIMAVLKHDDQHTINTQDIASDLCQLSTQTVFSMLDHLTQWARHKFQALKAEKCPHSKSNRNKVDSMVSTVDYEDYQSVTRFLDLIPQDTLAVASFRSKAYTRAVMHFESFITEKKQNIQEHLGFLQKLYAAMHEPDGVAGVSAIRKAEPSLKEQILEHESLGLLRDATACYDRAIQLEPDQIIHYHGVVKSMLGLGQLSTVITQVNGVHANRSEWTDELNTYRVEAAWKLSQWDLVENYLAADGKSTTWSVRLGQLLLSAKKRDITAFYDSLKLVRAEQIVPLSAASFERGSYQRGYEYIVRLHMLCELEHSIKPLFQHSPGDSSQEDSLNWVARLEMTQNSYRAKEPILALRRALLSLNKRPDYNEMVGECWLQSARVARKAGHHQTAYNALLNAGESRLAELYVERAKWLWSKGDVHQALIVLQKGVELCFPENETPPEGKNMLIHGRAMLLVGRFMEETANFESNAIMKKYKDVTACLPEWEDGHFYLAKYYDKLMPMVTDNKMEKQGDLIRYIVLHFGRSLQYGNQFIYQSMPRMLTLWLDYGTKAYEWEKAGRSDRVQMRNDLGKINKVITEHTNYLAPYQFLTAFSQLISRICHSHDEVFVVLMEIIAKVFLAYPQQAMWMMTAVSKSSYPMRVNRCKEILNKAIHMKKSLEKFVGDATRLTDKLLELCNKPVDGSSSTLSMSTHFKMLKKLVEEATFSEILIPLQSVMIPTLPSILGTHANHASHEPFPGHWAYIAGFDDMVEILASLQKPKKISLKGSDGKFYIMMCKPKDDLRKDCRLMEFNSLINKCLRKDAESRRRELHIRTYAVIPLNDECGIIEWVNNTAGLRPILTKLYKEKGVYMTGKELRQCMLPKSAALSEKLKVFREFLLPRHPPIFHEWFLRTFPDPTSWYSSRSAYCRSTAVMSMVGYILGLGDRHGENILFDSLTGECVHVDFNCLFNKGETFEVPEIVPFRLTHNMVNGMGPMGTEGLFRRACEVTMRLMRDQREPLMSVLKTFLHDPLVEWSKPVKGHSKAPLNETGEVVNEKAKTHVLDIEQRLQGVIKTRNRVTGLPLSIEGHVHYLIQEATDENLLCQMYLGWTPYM

IC50 [µM] | SMILES
> 10 | COc1ccc(-c2ccc3c(N4CCOCC4)nc(N4C[C@@H](C)O[C@@H](C)C4)nc3n2)cc1CO [Ku-0063794]

test system: T47D; assay: Antiproliferative activity against human T47D cells after 120 hrs by SRB assay; format: functional

GI50 [µM] | SMILES
0.35 | COc1ccc(-c2ccc3c(N4CCOCC4)nc(N4C[C@@H](C)O[C@@H](C)C4)nc3n2)cc1CO [Ku-0063794]

From ChEMBL document CHEMBL1154286, “The discovery and optimisation of pyrido[2,3-d]pyrimidine-2,4-diamines as potent and selective inhibitors of mTOR kinase” (Bioorg Med Chem Lett, 2009)
